Calls of active or inactive are those of the source. The rule behind the calls is not given here.
Legend:
Format in all cases: cell-based
[1] = biological target: T1, von Hippel-Lindau disease tumor suppressor/Mitogen-activated protein kinase kinase kinase 11 (Homo sapiens, UniProt Q16584+P40337); experiment: PROTAC activity at VHL/MLK3 in human MDA-MB-468 cells assessed as protein degradation at 1 uM measured after 24 hrs by immunoblot analysis
Method in brief: (§1)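 MCF-7 and MDA-MB-468 cells were treated for 24 h across 0.1–5 μM, with DMSO as control. MLK3 was immunoblotted and quantified as percent remaining versus concentration, from which DC50 and Dmax were derived.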

[2] = biological target: T1, von Hippel-Lindau disease tumor suppressor/Mitogen-activated protein kinase kinase kinase 11; experiment: PROTAC activity at VHL/MLK3 in human MCF7 cells assessed as protein degradation at 1 uM measured after 24 hrs by immunoblot analysis; method in brief: as §1
[3] = biological target: T1, von Hippel-Lindau disease tumor suppressor/Mitogen-activated protein kinase kinase kinase 11; experiment: PROTAC activity at VHL/DOX-inducible MLK3 (unknown origin) overexpressed in human HCC1806 cells assessed as protein degradation at 0.25 to 1 uM measured after 24 hrs by immunoblot analysis; settings: dose 0.25-1 µM
[4] = biological target: Mitogen-activated protein kinase kinase kinase 11 (Homo sapiens) (UniProt Q16584); experiment: Induction of degradation of DOX-inducible MLK3 (unknown origin) overexpressed in human MCF7 cells at 0.5 to 1 uM measured after 24 hrs by immunoblot analysis; settings: dose 0.5-1 µM
Sequence of Mitogen-activated protein kinase kinase kinase 11 (Homo sapiens) (Q16584 whole entry, looked up): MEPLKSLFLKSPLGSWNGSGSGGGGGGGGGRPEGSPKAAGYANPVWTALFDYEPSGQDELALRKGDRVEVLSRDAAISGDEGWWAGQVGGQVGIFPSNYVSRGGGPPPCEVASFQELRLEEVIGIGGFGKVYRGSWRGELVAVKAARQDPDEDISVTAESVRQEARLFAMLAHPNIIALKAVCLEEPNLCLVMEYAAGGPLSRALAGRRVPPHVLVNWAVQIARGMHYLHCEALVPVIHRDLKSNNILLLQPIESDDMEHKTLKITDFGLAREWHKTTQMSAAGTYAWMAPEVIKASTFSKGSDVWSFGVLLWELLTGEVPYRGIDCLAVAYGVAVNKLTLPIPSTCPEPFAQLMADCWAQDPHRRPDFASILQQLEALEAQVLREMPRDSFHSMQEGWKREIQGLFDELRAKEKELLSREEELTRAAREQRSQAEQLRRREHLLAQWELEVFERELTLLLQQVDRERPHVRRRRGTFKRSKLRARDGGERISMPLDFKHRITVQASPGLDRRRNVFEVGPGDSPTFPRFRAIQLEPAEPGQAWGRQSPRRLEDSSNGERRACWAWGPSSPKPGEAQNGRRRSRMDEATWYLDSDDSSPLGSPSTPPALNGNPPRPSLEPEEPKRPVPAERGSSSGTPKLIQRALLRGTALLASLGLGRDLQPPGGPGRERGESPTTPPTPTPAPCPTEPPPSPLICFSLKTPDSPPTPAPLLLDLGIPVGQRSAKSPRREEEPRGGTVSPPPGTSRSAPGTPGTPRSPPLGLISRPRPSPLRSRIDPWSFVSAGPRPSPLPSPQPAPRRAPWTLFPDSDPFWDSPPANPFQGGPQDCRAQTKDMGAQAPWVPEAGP

[5] = biological target: Mitogen-activated protein kinase kinase kinase 11 (Homo sapiens) (UniProt Q16584); experiment: Induction of degradation of DOX-inducible MLK3 (unknown origin) overexpressed in human MDA-MB-468 cells at 0.5 to 1 uM measured after 24 hrs by immunoblot analysis; settings: dose 0.5-1 µM

T1 sequence (P40337 whole entry, looked up): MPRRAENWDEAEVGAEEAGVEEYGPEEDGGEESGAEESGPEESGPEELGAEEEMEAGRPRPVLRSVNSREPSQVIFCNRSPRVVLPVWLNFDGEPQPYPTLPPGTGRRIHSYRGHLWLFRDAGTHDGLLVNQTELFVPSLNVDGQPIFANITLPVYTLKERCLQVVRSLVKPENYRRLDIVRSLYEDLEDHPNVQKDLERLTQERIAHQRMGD
T1 sequence (Q16584 whole entry, looked up): as the sequence (Q16584 whole entry, looked up) above

| SMILES | Activity [1] | Activity [2] | Activity [3] | Activity [4] | Activity [5] |
| --- | --- | --- | --- | --- | --- |
| CCSCc1ccc2c(c1)c1c3c(c4c5cc(CSCC)ccc5n5c4c1n2[C@H]1C[C@](O)(C(=O)NCCOCCOCCOCC(=O)N[C@H](C(=O)N2C[C@@H](O)C[C@H]2C(=O)N[C@@H](C)c2ccc(-c4scnc4C)cc2)C(C)(C)C)[C@]5(C)O1)CNC3=O | inactive | inactive | inactive |  |  |
| CCSCc1ccc2c(c1)c1c3c(c4c5cc(CSCC)ccc5n5c4c1n2[C@H]1C[C@](O)(C(=O)OC)[C@]5(C)O1)CNC3=O |  |  |  | inactive | inactive |
